# In ChEMBL document CHEMBL1828552, “Synthesis and studies of novel 2-(4-cyano-3-trifluoromethylphenyl amino)-4-(quinoline-4-yloxy)-6-(piperazinyl/piperidinyl)-s-triazines as potential antimicrobial, antimycobacterial and anticancer agents” (2011):
# Columns and labels:
# [1] = test system: Aspergillus niger; assay: Antifungal activity against 10^5 CFU/mL Aspergillus niger MTCC 282 after 48 hrs by agar streak dilution method; type: functional; details: MTCC 282, 48 h
# How it was run: (§1)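 Agar streak dilution for fungi. Stock 100 µg/mL in DMSO; graded amounts were mixed into molten Sabouraud dextrose agar and poured at 4–5 mm depth. Serial dilutions ran over […]. About 10⁵ CFU/mL inoculum was applied, with incubation at 37 ± 1 °C for 48 h. MIC was read from the dilution series.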
# [2] = test system: Proteus vulgaris; assay: Antibacterial activity against 10^5 CFU/mL Proteus vulgaris MTCC 1771 after 24 hrs by disc diffusion technique; type: functional
# How it was run: (§2)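 Disc diffusion on Mueller–Hinton agar poured 5 mm deep. The surface was swabbed with a 10⁵ CFU/mL […] suspension. Filter-paper discs 6.25 mm in diameter were soaked in compound in DMSO and placed on the agar. Plates were incubated 24 h at 37 ± 1 °C, and the inhibition zone was measured in mm. A DMSO disc served as blank.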
# [3] = test system: Pseudomonas aeruginosa; assay: Antibacterial activity against 10^5 CFU/mL Pseudomonas aeruginosa MTCC 741 after 24 hrs by disc diffusion technique; type: functional; how it was run: as §2
# [4] = test system: Aspergillus fumigatus; assay: Antifungal activity against 10^5 CFU/mL Aspergillus fumigatus MTCC 343 after 48 hrs by disc diffusion technique; type: functional
# [5] = test system: Salmonella typhi; assay: Antibacterial activity against 10^5 CFU/mL Salmonella typhi MTCC 733 after 24 hrs by agar streak dilution method; type: functional, Salmonella enterica subsp. enterica serovar Typhi; details: Salmonella enterica, MTCC 733, 24 h
# [6] = test system: Escherichia coli; assay: Antibacterial activity against 10^5 CFU/mL Escherichia coli MTCC 739 after 24 hrs by disc diffusion technique; type: functional; how it was run: as §2
# [7] = test system: Aspergillus niger; assay: Antifungal activity against 10^5 CFU/mL Aspergillus niger MTCC 282 after 48 hrs by disc diffusion technique; type: functional
# [8] = test system: Pseudomonas aeruginosa; assay: Antibacterial activity against 10^5 CFU/mL Pseudomonas aeruginosa MTCC 741 after 24 hrs by agar streak dilution method; type: functional; details: MTCC 741, 24 h
# How it was run: (§3)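 Agar streak dilution. Stock 100 µg/mL in DMSO; graded amounts were mixed into molten nutrient agar and poured at 4–5 mm depth. Plates carried serial dilutions over […]. About 10⁵ CFU/mL of each bacterium was applied, and plates were incubated at 37 ± 1 °C for 24 h. MIC was read from the dilution series.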
# [9] = test system: Staphylococcus aureus; assay: Antibacterial activity against 10^5 CFU/mL Staphylococcus aureus MTCC 96 after 24 hrs by agar streak dilution method; type: functional; details: MTCC 96, 24 h; how it was run: as §3
# [10] = test system: Shigella flexneri; assay: Antibacterial activity against 10^5 CFU/mL Shigella flexneri MTCC 1457 after 24 hrs by disc diffusion technique; type: functional; how it was run: as §2
# [11] = test system: Proteus vulgaris; assay: Antibacterial activity against 10^5 CFU/mL Proteus vulgaris MTCC 1771 after 24 hrs by agar streak dilution method; type: functional; details: MTCC 1771, 24 h; how it was run: as §3
# [12] = test system: Candida albicans; assay: Antifungal activity against 10^5 CFU/mL Candida albicans MTCC 183 after 48 hrs by agar streak dilution method; type: functional; details: MTCC 183, 48 h; how it was run: as §1
# [13] = test system: Bacillus cereus; assay: Antibacterial activity against 10^5 CFU/mL Bacillus cereus MTCC 619 after 24 hrs by disc diffusion technique; type: functional; how it was run: as §2
# [14] = test system: Staphylococcus aureus; assay: Antibacterial activity against 10^5 CFU/mL Staphylococcus aureus MTCC 96 after 24 hrs by disc diffusion technique; type: functional; how it was run: as §2
# [15] = test system: DU-145; assay: Cytotoxicity against […] human DU145 cells after 48 hrs by SRB assay; type: functional; details: DU-145, 48 h
# How it was run: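 SRB assay in DU-145 cells grown in RPMI 1640 with 10% FBS and 2 mM L-glutamine. Cells were plated and held 24 h before addition of four 10-fold concentrations. After 48 h, cells were TCA-fixed, stained with 0.4% SRB and read at 540 nm. GI50, TGI and LC50 were derived against time-zero and control wells; each value is the mean of three experiments.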
# [16] = test system: Klebsiella pneumoniae; assay: Antibacterial activity against 10^5 CFU/mL Klebsiella pneumoniae MTCC 109 after 24 hrs by disc diffusion technique; type: functional; how it was run: as §2
# [17] = test system: Candida albicans; assay: Antifungal activity against 10^5 CFU/mL Candida albicans MTCC 183 after 48 hrs by disc diffusion technique; type: functional
# [18] = test system: Aspergillus fumigatus; assay: Antifungal activity against 10^5 CFU/mL Aspergillus fumigatus MTCC 343 after 48 hrs by agar streak dilution method; type: functional; details: MTCC 343, 48 h; how it was run: as §1
# [19] = test system: Klebsiella pneumoniae; assay: Antibacterial activity against 10^5 CFU/mL Klebsiella pneumoniae MTCC 109 after 24 hrs by agar streak dilution method; type: functional; details: MTCC 109, 24 h; how it was run: as §3
# [20] = test system: Aspergillus clavatus; assay: Antifungal activity against 10^5 CFU/mL Aspergillus clavatus MTCC 1323 after 48 hrs by agar streak dilution method; type: functional; details: MTCC 1323, 48 h; how it was run: as §1
# [21] = test system: Salmonella typhi; assay: Antibacterial activity against 10^5 CFU/mL Salmonella typhi MTCC 733 after 24 hrs by disc diffusion technique; type: functional, Salmonella enterica subsp. enterica serovar Typhi
# How it was run: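 Disc diffusion. Mueller-Hinton agar autoclaved 120 °C 30 min, poured 5 mm deep. Surface swabbed with 10⁵ CFU/mL suspension […]. 6.25 mm filter-paper discs soaked in compound in DMSO; DMSO-only disc as blank. Incubated 37 ± 1 °C, 24 h for bacteria or 48 h for fungi. Ciprofloxacin and ketoconazole discs as reference drugs. Inhibition zone measured in mm.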
# [22] = test system: Bacillus cereus; assay: Antibacterial activity against 10^5 CFU/mL Bacillus cereus MTCC 619 after 24 hrs by agar streak dilution method; type: functional; details: MTCC 619, 24 h; how it was run: as §3
# [23] = test system: Escherichia coli; assay: Antibacterial activity against 10^5 CFU/mL Escherichia coli MTCC 739 after 24 hrs by agar streak dilution method; type: functional; details: MTCC 739, 24 h; how it was run: as §3
# [24] = test system: Aspergillus clavatus; assay: Antifungal activity against 10^5 CFU/mL Aspergillus clavatus MTCC 1323 after 48 hrs by disc diffusion technique; type: functional
# [25] = test system: Shigella flexneri; assay: Antibacterial activity against 10^5 CFU/mL Shigella flexneri MTCC 1457 after 24 hrs by agar streak dilution method; type: functional; details: MTCC 1457, 24 h; how it was run: as §3
Structure (SMILES),MIC [1] [µg/mL],inhibition zone (IZ) [2] [mm],inhibition zone (IZ) [3] [mm],inhibition zone (IZ) [4] [mm],MIC [5] [µg/mL],inhibition zone (IZ) [6] [mm],inhibition zone (IZ) [7] [mm],MIC [8] [µg/mL],MIC [9] [µg/mL],inhibition zone (IZ) [10] [mm],MIC [11] [µg/mL],MIC [12] [µg/mL],inhibition zone (IZ) [13] [mm],inhibition zone (IZ) [14] [mm],GI50 [15] [µM],LC50 (concentration giving 50% net cell kill relative to time zero) [15] [µM],TGI [15] [µM],inhibition zone (IZ) [16] [mm],inhibition zone (IZ) [17] [mm],MIC [18] [µg/mL],other results
CN1CCN(c2nc(Nc3ccc(C#N)c(C(F)(F)F)c3)nc(Oc3ccnc4ccccc34)n2)CC1,100,<10,14,<10,100,<10,<10,100,100,11,100,100,<10,<10,51.2,> 100,> 100,<10,<10,100,MIC [19]: 100 µg/mL; MIC [20]: 100 µg/mL; inhibition zone (IZ) [21]: 13 mm; MIC [22]: 100 µg/mL; MIC [23]: 100 µg/mL; inhibition zone (IZ) [24]: <10 mm; MIC [25]: 100 µg/mL
CCN1CCN(c2nc(Nc3ccc(C#N)c(C(F)(F)F)c3)nc(Oc3ccnc4ccccc34)n2)CC1,100,<10,16,<10,100,13,<10,100,100,13,100,100,14,13,86.6,> 100,> 100,<10,12,100,MIC [19]: 100 µg/mL; MIC [20]: 100 µg/mL; inhibition zone (IZ) [21]: 15 mm; MIC [22]: 100 µg/mL; MIC [23]: 100 µg/mL; inhibition zone (IZ) [24]: <10 mm; MIC [25]: 100 µg/mL
N#Cc1ccc(Nc2nc(Oc3ccnc4ccccc34)nc(N3CCN(c4ccccc4Cl)CC3)n2)cc1C(F)(F)F,100,23,23,21,50,22,21,50,12.5,21,100,100,24,25,92.6,> 100,> 100,26,20,100,MIC [19]: 12.5 µg/mL; MIC [20]: 100 µg/mL; inhibition zone (IZ) [21]: 23 mm; MIC [22]: 12.5 µg/mL; MIC [23]: 50 µg/mL; inhibition zone (IZ) [24]: 20 mm; MIC [25]: 50 µg/mL
N#Cc1ccc(Nc2nc(Oc3ccnc4ccccc34)nc(N3CCN(c4cccc(Cl)c4Cl)CC3)n2)cc1C(F)(F)F,25,25,23,25,12.5,23,24,25,6.25,24,12.5,50,28,28,> 100,> 100,> 100,24,23,25,MIC [19]: 12.5 µg/mL; MIC [20]: 50 µg/mL; inhibition zone (IZ) [21]: 25 mm; MIC [22]: 6.25 µg/mL; MIC [23]: 50 µg/mL; inhibition zone (IZ) [24]: 21 mm; MIC [25]: 12.5 µg/mL
